AP ELISA ortho = alternative pathway complement inhibition, orthogonal assay. Human serum alternative complement pathway, LPS-coated ELISA, C3 deposition; tested in compound mixtures. inhibition, % at 5 µM. hit rate 0.08% among 62,000. AID 1235;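 active means inhibition above 30% in each of the two pooled mixtures holding the compound, so the lower value exceeds 30%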;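 further: 0% = serum in Mg-EGTA without compound and 100% = EDTA serum blank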
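Assay system: Human serum alternative complement pathway, C3 deposition on LPS-coated wells | Incubation: 1 h serum-compound exposure at 37 °C | Doses: 5 µM per compound in ten-compound mixtures | Read-out: Percent inhibition | Technique: ELISA with HRP anti-human C3 antibody, TMB substrate, absorbance 450 nm | Replication: Two pool placements per compound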
Calb biofilm kill = kills Candida albicans biofilms. C. albicans biofilm + clotrimazole, Alamar Blue. inhibition, % at 6 µM. hit rate 0.14% among 85,000. AID 834;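 active means inhibition above 20%; inactive means inhibition below 20%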;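 further: preformed 24 hr biofilms exposed to compound for 48 hr; 0% = biofilm without compound and 100% = blank killed by clotrimazole plus chlorhexidine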
D1 allo mod = allosteric modulators of human D1 dopamine receptor. P21728. HEK293 D1, CRE-luciferase, dopamine EC30 potentiation; actives deviate in either direction. B-score at 10 µM. hit rate 5.9% among 58,000;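 active means luminescence count or its row- and column-corrected plate score outside the 99.7% band of the plate's sample wells, on either side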
MMP-13 inhibitor = MMP13 (human) collagenase inhibition. P45452. MMP-13 fTHP FRET cleavage, Mca fluorescence. inhibition, % at 4 µM. hit rate 0.07% among 65,000;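 active means inhibition above the mean of compound-free control plate wells plus 3 SD, cut at about 14% in these data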;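 further: 0% = DMSO wells and 100% = wells with reference MMP-13 inhibitor after basal subtraction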
hDAT+cocaine = human DAT dopamine uptake with cocaine, either direction | AID 449768 | LLC-PK1 hDAT cells, [14C]-dopamine uptake with cocaine IC80; actives deviate in either direction | hit rate 1.3% among 110,000 | Q01959 | B-score at 10 µM;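 active means Z score or B-score, a plate-position-corrected score, falls beyond the plate's 99.7% confidence bounds, in either direction; inactive means both scores lie inside the 99.7% bounds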;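 further: scored against the spread of the other compound wells on the same plate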
Target sequence (Q01959 whole entry, looked up): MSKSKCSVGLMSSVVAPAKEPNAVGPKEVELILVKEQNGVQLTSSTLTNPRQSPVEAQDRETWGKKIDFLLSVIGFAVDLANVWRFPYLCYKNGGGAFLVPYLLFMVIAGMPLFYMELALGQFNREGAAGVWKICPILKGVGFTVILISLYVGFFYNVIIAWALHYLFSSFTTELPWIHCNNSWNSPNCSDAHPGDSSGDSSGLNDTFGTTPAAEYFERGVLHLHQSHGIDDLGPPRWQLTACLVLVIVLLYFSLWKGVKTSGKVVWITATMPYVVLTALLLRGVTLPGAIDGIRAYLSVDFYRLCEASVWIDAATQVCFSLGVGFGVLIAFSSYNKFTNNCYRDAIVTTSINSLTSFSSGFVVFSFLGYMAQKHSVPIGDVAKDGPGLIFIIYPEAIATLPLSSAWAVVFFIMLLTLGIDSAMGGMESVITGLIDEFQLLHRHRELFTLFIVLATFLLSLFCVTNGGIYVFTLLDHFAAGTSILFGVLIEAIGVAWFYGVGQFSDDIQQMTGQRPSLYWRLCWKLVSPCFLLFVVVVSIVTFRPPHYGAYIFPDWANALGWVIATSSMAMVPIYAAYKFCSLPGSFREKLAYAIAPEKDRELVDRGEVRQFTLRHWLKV
* marks the source's active call; other numbers are inactive results; . = no result shown. The full list was thinned out, with hits kept by preference.

SMILES	AP ELISA ortho	Calb biofilm kill	D1 allo mod	MMP-13 inhibitor	hDAT+cocaine
CCNc1nc(N2CCCCC2)nc(-n2nnc(C(=O)OCC)c2C)n1	11.1	3.1	4.13	2.5	2.78*
COC(=O)c1nnn(-c2nc(N3CCCCC3)nc(N3CCCCC3)n2)c1C	2.6	3.9	0.766	3.6	.
Cc1nc(NC(=O)c2ccccc2)sc1-c1csc(Nc2ccc(Cl)cc2Cl)n1	.	.	.	.	2.39*
Cc1ccn2cc(C(=O)Nc3ccc4c(c3)OCCO4)nc2c1	10.8	3.1	-4.49*	3.0	-0.337
COCc1cc(=O)[nH]c2cc(NC(=O)C(C)(C)CCl)c(C)cc12	.	.	.	.	-7.76*
CCN(CC)S(=O)(=O)c1ccc(N=Nc2c(C)[nH]n(C(N)=S)c2=O)cc1	.	8.5	.	.	-2.96*
CC1(C)CC[C@@]23CC[C@]4(C)[C@@](OC2=O)(C3C1)[C@H]1O[C@H]1C1[C@@]2(C)CC[C@H](O)C(C)(C)C2CC[C@]14C (stereo partly specified)	.	.	.	.	-0.102
Cc1cc(C)cc(NC(=O)NC2CCN(CC(=O)Nc3c(C)cc(C)cc3C)CC2)c1	.	7.4	.	.	.
CCOC(=O)N1CCC(NC(=O)CSCc2nc(-c3sccc3C)oc2C)CC1	10.6	7.9	1.78	-39.1	2.77*
CN(C)C(=O)CSc1nnc(Cc2ccc([N+](=O)[O-])cc2)o1	.	.	.	.	-1.19
COc1cc(-c2cc(C(=O)N3CCN(c4ccccn4)CC3)c3ccccc3n2)cc(OC)c1OC	14.7	6.1	-3.97*	-2.9	3.73*
O=C(COc1ccccc1CNCc1ccccc1)Nc1ccccc1	.	5.4	.	.	0.375
O=C1N2c3ccccc3CCc3cccc(c32)C1(O)C(F)(F)F (stereo unspecified)	6.3	.	-2.74*	3.5	-2.2
O=C1CCCC2=C1C(c1ccc(Cl)cc1)C1C(=O)c3ccccc3C1=N2 (stereo unspecified)	.	.	.	.	2.6*
CN(C)c1oc(-c2ccccc2)nc1C#N	.	.	.	.	-0.602
O=C(Cn1c(C(=O)NCC2CCCO2)cc2sccc21)c1ccccc1 (stereo unspecified)	5.7	2.3	0.296	-0.8	0.149
COc1cc2nc(-c3cccs3)oc(=O)c2cc1OC	22.1	6.4	5.6*	2.6	-0.335
O=C(CC(c1ccccc1)c1ccccc1)OCn1nnc2ccccc2c1=O	.	.	.	.	-0.344
Cc1ccc(Cl)cc1NC1=C/C(=N\S(=O)(=O)c2cccs2)c2ccccc2C1=O	.	.	.	.	-3.53*
CC1CCCC(C)N1C(=O)Cn1cc(/C=C2/C(=O)Nc3ccccc32)c2ccccc21 (stereo unspecified)	.	-1.4	.	.	1.81
CCOc1ccc(-c2nnc(-c3cccs3)o2)cc1OCC	10.3	3.7	5.05*	-114.4	-0.211
CCc1cc2c(SCC(=O)c3ccc(Cl)s3)ncnc2s1	.	9.2	.	.	0.553
Cc1cc(C)n2nc(SCC(=O)N(C(C)C)C(C)C)nc2n1	0.0	1.0	0.481	-2.7	-8.91*
Cc1ccccc1NC(NC(=O)c1cccs1)C(Cl)(Cl)Cl (stereo unspecified)	.	.	.	.	-0.668
Cc1cc(C)c(OCC(=O)Nc2nnn(C)n2)c(Br)c1	2.1	5.9	0.037	-3.0	-1.15
SMILES	AP ELISA ortho	Calb biofilm kill	D1 allo mod	MMP-13 inhibitor	hDAT+cocaine
Cc1ccc(C)c2c1[nH]c1ccc([N+](=O)[O-])cc12	.	4.9	.	.	-0.35
C/C(=C\C(=O)OCCCCCCCCC(=O)O)C[C@@H]1OC[C@H](C[C@@H]2O[C@H]2[C@@H](C)[C@H](C)O)[C@@H](O)[C@H]1O	.	.	.	.	-0.465
Cc1ccc(CN2CCN(CC(=O)NC(C)c3ccc4c(c3)OCCO4)C2=O)cc1 (stereo unspecified)	.	0.4	.	.	-1.39
COc1ccccc1N1CCN(CC(O)COc2c(OC)cccc2OC)CC1 (stereo unspecified)	10.0	6.9	-4.63*	-0.2	-1.26
O=C(CCn1cnc2ccccc2c1=O)Nc1ccc(Cl)c(Cl)c1	.	41.4*	.	.	-1.2
CCCn1c(=O)c2ccccc2n2c(SCC(=O)NCc3cccs3)nnc12	1.9	3.8	-2.14	-0.8	0.814
Cn1c(=O)c2cc(S(=O)(=O)NCCC(=O)NCC3CCCO3)ccc2n(C)c1=O (stereo unspecified)	-0.6	10.3	-0.0632	-4.4	-0.059
CN1/C(=C/C(=O)c2cccs2)Sc2ccccc21	.	0.1	.	.	0.123
COC(=O)C1=C(C(=O)OC)[C@@H]2N(C)c3ccc(OC)cc3[C@@]23C[C@@H](C(=O)OC)N(C(=O)NC2CCCCC2)C3=N1	.	.	.	.	1.09
O=c1[nH]ccc2c(O)cccc12	.	.	.	.	1.69
CN(C(=O)c1cnccn1)c1nnc(-c2cccnc2)s1	-1.1	.	0.458	0.7	.
CC1CCCCC1NS(=O)(=O)c1ccc(S(=O)(=O)N2CCCC2)cc1 (stereo unspecified)	15.7	4.0	0.992	6.5	-5.02*
O=C(O)CSc1nnc(-c2ccc(S(=O)(=O)N3CCCC3)cc2)n1Cc1ccco1	12.4	8.0	-4.15*	-6.7	-0.0035
COc1cc(C(CCN2CCOCC2)c2c(OC)cc(OC)c3c(C)cc(=O)oc23)cc(OC)c1OC (stereo unspecified)	.	.	.	.	2.79*
CN(CCO)c1nc(N)c2c(N)nc3c(c2c1C#N)CC(=O)N3C1CCCC1	.	3.8	.	.	-1.47
CCCn1c(=O)c2ccccc2n2c(SCC(=O)c3cc(C)n(CCOC)c3C)nnc12	11.6	-2.6	2.24*	-2.7	.
CCOC(=O)N1CCC(NC(=O)CSCc2nc(-c3cccc(OC)c3)oc2C)CC1	4.7	-4.9	0.0196	3.3	-0.00127
CN(CC1CCCO1)S(=O)(=O)c1ccc(C(=O)Nc2nc3cc4c(cc3s2)OCO4)cc1 (stereo unspecified)	7.1	7.6	-4.35*	-0.8	.
COc1cccc(C2CC(c3ccccc3)Nc3nc(N)nn32)c1 (stereo unspecified)	2.9	-7.8	5.32*	2.6	0.47
CC1Cc2ccccc2N1C(=O)CSCC(=O)O (stereo unspecified)	5.2	1.3	-0.278	0.3	0.643*
CSc1nc(NC(C)C)nc(N2CCOCC2)n1	3.2	-2.6	17.6*	7.6	-0.0856
Clc1ccc(-c2nnc(N3CCCC3)nn2)cc1	4.1	6.3	-2.48*	0.2	0.194
CN1/C(=C\C(=O)c2cccs2)Sc2ccccc21	-2.8	6.0	-4.76*	-2.0	0.0837
O=C(NCc1ccccc1)C1=C[C@@H](c2coc3ccccc3c2=O)C[C@@H](OCc2ccc(CO)cc2)O1	.	.	.	.	1.39
CCN(CC)c1ccc2cc(C(C)=O)c(=O)oc2c1	.	0.9	.	.	-1
SMILES	AP ELISA ortho	Calb biofilm kill	D1 allo mod	MMP-13 inhibitor	hDAT+cocaine
Cc1ccc(-c2nc3ccc(NS(=O)(=O)c4ccccc4)cc3[nH]2)o1	.	-1.3	.	.	0.815
Cc1ccccc1NC(=O)c1cnc2ccccn2c1=O	12.0	.	-5.82*	1.6	0.256
Cc1ccccc1Nc1nc(-c2sc(NC(=O)c3ccccc3)nc2C)cs1	.	.	.	.	2.53*
CCn1nc(NC(=O)c2ccccn2)c2cc3cc(C)ccc3nc21	-0.4	7.9	0.901	-65.6	1.51
Cc1[nH]c(=O)c(C#N)c2c1CSC(C)(C)C2	.	4.0	.	.	-2.49*
CC(C)OCCCn1c(-c2ccco2)nc2nc3ccccc3nc21	12.0	.	0.776	-62.9	.
Cc1nc(N)c(C#N)c(-c2ccccc2Cl)c1C	.	9.3	.	.	-0.202
O=C(Cn1c(C(=O)N2CCN(C3CCCC3)CC2)cc2sccc21)c1ccccc1	-3.7	2.2	-1.76	3.0	2.49*
O=C1CCCN1c1ccc(S(=O)(=O)Oc2cccc(Cl)c2)cc1[N+](=O)[O-]	.	.	.	.	-1.1
Cc1ccc(S(=O)(=O)Nc2ccnc3ccccc23)cc1	.	3.3	.	.	-8*
